{
  "source": "ChEMBL document CHEMBL4145607",
  "about": "“Tamarixetin Exhibits Anti-inflammatory Activity and Prevents Bacterial Sepsis by Increasing IL-10 Production” (J Nat Prod, 2018)",
  "key": {"[1]": {"test_system": "BMDC", "assay": "Inhibition of Escherichia coli DH5alpha infection-induced immune response in C57BL/6 mouse BMDC assessed as reduction in IL-6 secretion at 25 uM pretreated for 30 mins followed by Escherichia coli DH5alpha infection for 6 hrs by ELISA", "assay_type": "functional, cell-based", "summary_of_the_method": "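C57BL/6 BMDCs received 25 μM compound and E. coli DH5α, 3 × 10^6 CFU·mL−1. Schedules were: compound 30 min before a 6 h infection; co-addition for 6 h; or compound for 30, 60, 90 or 120 min plus 6 h infection. Supernatant TNF-α, IL-6, IL-10 and IL-12p70 were measured by ELISA. At least three experiments in triplicate.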"}, "[2]": {"test_system": "BMDC", "assay": "Inhibition of Escherichia coli K1 infection-induced immune response in C57BL/6 mouse BMDC assessed as reduction in IL-6 secretion at 25 uM pretreated for 60 to 120 mins followed by Escherichia coli K1 infection for 6 hrs by ELISA", "assay_type": "functional, cell-based", "summary_of_the_method": "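BMDCs from C57BL/6 mice were given 25 μM compound and E. coli K1, […]. Timing was: compound 30 min before a 6 h infection; cotreatment for 6 h; or compound for 30–120 min with 6 h infection. Supernatant cytokines (TNF-α, IL-6, IL-10, IL-12p70) were measured by ELISA. At least three experiments in triplicate.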"}, "[3]": {"test_system": "BMDC", "assay": "Inhibition of LPS-induced immune response in C57BL/6 mouse BMDC assessed as reduction in TNFalpha secretion up to 25 uM pretreated for 30 mins followed by LPS-challenge measured after 6 hrs by ELISA", "assay_type": "functional, cell-based", "summary_of_the_method": "(§1)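 Mouse BMDCs (female C57BL/6 bone marrow, GM-CSF-derived, ≥90% CD11c+ on day 7) pretreated 30 min with graded compound concentrations, then stimulated with LPS 50 ng/mL for 6 h. Supernatant TNF-α, IL-6, IL-10 and IL-12p70 quantified by sandwich ELISA. Mean ± SEM vs LPS-only cells; experiments repeated at least three times.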"}, "[4]": {"test_system": "Mus musculus", "assay": "Antiinflammatory activity in Balb/c mouse model of LPS-induced endotoxemia assessed as increase in IL10 producing monocyte/macrophage in splenocyte at 1 mg/kg, ip pretreated for 1 hr followed by LPS-challenge measured after 12 hrs by flow cytometric analysis", "assay_type": "functional, organism-based"}, "[5]": {"test_system": "Mus musculus", "assay": "Antiinflammatory activity in Balb/c mouse model of LPS-induced endotoxemia assessed as reduction in infiltration of immune cells at 1 mg/kg, ip pretreated for 1 hr followed by LPS-challenge measured after 12 hrs by hematoxylin and eosin staining based microscopic analysis", "assay_type": "functional, organism-based", "summary_of_the_method": "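Dosing was 1 mg·kg−1 i.p. 1 h before LPS 10 mg·kg−1 i.p. in BALB/c mice. At 12 h lungs were perfused and formalin-fixed, then paraffin-embedded. 5 μm sections were H&E-stained and imaged by microscope. Representative of three independent experiments.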"}, "[6]": {"test_system": "Mus musculus", "assay": "Antiseptic activity in Balb/c mouse model of Escherichia coli K1 infection-induced sepsis assessed as reduction in serum IL6 level at 1 mg/kg, ip pretreated for 1 hr followed by Escherichia coli K1 infection measured after 2 hrs by ELISA", "assay_type": "functional, organism-based", "summary_of_the_method": "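BALB/c mice received 1 mg·kg−1 i.p. 1 h before i.p. E. coli K1 RS218, 1 × 10^6 CFU per mouse. Serum was collected at 2 h, and TNF-α, IL-6 and IL-10 were quantified by sandwich ELISA. Means ± SEM.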"}, "[7]": {"target": "T1, Toll-like receptor 4 (Mus musculus) (UniProt Q9QUK6)", "T1 sequence (whole entry)": "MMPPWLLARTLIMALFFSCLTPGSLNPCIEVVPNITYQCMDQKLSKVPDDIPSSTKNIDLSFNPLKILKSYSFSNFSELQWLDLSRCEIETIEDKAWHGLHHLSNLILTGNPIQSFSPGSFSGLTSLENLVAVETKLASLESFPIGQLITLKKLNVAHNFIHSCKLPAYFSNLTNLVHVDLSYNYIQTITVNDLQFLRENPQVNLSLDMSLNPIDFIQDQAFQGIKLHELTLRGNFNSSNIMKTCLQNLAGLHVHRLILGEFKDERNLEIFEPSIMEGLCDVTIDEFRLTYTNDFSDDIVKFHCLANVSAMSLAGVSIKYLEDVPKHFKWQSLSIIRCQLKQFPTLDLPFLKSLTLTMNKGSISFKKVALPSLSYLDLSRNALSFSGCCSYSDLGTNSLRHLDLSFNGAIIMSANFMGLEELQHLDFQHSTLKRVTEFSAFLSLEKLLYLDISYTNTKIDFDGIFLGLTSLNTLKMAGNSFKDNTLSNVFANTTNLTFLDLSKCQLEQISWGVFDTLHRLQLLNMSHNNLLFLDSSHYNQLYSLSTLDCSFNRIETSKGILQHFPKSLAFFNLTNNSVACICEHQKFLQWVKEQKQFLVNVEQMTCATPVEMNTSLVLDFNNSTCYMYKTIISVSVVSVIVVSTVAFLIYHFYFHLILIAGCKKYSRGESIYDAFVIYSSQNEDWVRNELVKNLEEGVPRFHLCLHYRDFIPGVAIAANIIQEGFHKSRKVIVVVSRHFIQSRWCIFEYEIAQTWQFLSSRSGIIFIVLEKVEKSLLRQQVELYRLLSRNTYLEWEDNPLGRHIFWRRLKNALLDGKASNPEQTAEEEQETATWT", "assay": "Inhibition of LPS-induced TLR4 activation in C57BL/6 mouse BMDC assessed as reduction in IkappaBalpha degradation at 25 uM pretreated for 30 mins followed by LPS-challenge measured after 15 to 90 mins by Western blot analysis", "assay_type": "cell-based", "summary_of_the_method": "(§2)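 BMDCs were pretreated 30 min with 25 μM compound, then stimulated with LPS 50 ng·mL−1 for the indicated times. Lysates (25 μg protein) were run on 10% SDS-PAGE and immunoblotted for phospho/total ERK, JNK, p38 and Akt, plus COX-2, IκBα and α-tubulin, with ECL detection. Representative of three experiments.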"}, "[8]": {"test_system": "BMDC", "assay": "Inhibition of LPS-induced immune response in C57BL/6 mouse BMDC assessed as reduction in IL-6 secretion at 25 uM treated 6 hrs post LPS-challenge measured after 60 to 120 mins by ELISA", "assay_type": "functional, cell-based", "summary_of_the_method": "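Bone marrow DCs from 6-week-old female C57BL/6 mice, RBC-lysed, cultured in RPMI-1640/10% FBS with 10 ng/mL rmGM-CSF, 37 °C, 5% CO2. Cells given LPS 50 ng/mL for 6 h, then 25 μM compound added for 30, 60, 90 or 120 min. Supernatant TNF-α, IL-6, IL-10, IL-12p70 measured by sandwich ELISA. Mean ± SEM, compared with LPS-only DCs.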"}, "[9]": {"target": "T1, Toll-like receptor 4 (Mus musculus)", "assay": "Inhibition of LPS-induced TLR4 activation in C57BL/6 mouse BMDC assessed as reduction in COX2 expression at 25 uM pretreated for 30 mins followed by LPS-challenge measured after 15 to 90 mins by Western blot analysis", "assay_type": "cell-based", "summary_of_the_method": "as §2"}, "[10]": {"target": "T1, Toll-like receptor 4 (Mus musculus)", "assay": "Inhibition of LPS-induced TLR4 activation in C57BL/6 mouse BMDC assessed as reduction in Akt phosphorylation at 25 uM pretreated for 30 mins followed by LPS-challenge measured after 15 to 90 mins by Western blot analysis", "assay_type": "cell-based", "summary_of_the_method": "as §2"}, "[11]": {"test_system": "BMDC", "assay": "Inhibition of LPS-induced immune response in C57BL/6 mouse BMDC assessed as reduction in IL-6 secretion up to 25 uM pretreated for 30 mins followed by LPS-challenge measured after 6 hrs by ELISA", "assay_type": "functional, cell-based", "summary_of_the_method": "as §1"}},
  "note": "Active and inactive are the calls of the source. The rule behind the calls is not given here.",
  "data": [
    {"compound": "COc1ccc(-c2oc3cc(O)cc(O)c3c(=O)c2O)cc1O", "note": "[TAMARIXETIN]", "values": [
      {"measurement": "inhibition", "setting": "[1]", "result": "Active"},
      {"measurement": "inhibition", "setting": "[2]", "result": "inactive"},
      {"measurement": "inhibition", "setting": "[3]", "result": "Active"},
      {"measurement": "Activity", "setting": "[4]", "result": "Active"},
      {"measurement": "Activity", "setting": "[5]", "result": "Active"},
      {"measurement": "Activity", "setting": "[6]", "result": "Active"},
      {"measurement": "inhibition", "setting": "[7]", "result": "Active"},
      {"measurement": "inhibition", "setting": "[8]", "result": "inactive"},
      {"measurement": "inhibition", "setting": "[9]", "result": "Active"},
      {"measurement": "inhibition", "setting": "[10]", "result": "Active"},
      {"measurement": "inhibition", "setting": "[11]", "result": "Active"}
    ]}
  ]
}
